Measured values reported in ChEMBL document CHEMBL4196174, “Discovery of Indole Derivatives as Novel and Potent Dengue Virus Inhibitors” (J Med Chem, 2018).
pEC50, pIC50: −log10 of the molar value. Converted amounts (≈) assume the structure as drawn.

What was measured:
[1] = test system: dengue virus type 2; experiment: Antiviral activity against Dengue virus 2 Rega infected in African green monkey Vero cells assessed as reduction in viral yield after 4 days by qRT-PCR analysis; format: functional, organism-based
Summary of the method: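 Virus yield reduction in Vero cells (seeded 5×10^4/well). Next day infected with DENV (MOI 0.01) in assay medium (MEM, 2% FBS, 0.075% bicarbonate, 2 mM L-glutamine). After 1 h, input virus was removed and cells rinsed 3 times. Medium with 3- or 5-fold compound serial dilutions was then added. Incubation was 4 days (DENV-2, DENV-4) or 7 days (DENV-1, DENV-3). Supernatant viral RNA was measured by RT-qPCR, and EC50 obtained by logarithmic interpolation.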

[2] = (§1) Cytotoxicity against African green monkey Vero cells assessed as cell growth inhibition after 4 days by MTS/PMS method; format: cell-based; conditions: chlorocebus sabaeus, Vero cells
Summary of the method: (§2)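 Cytotoxicity run as in the yield assay, but without virus. Vero cells (5×10^4/well) were exposed to 3- or 5-fold serial dilutions in MEM with 2% FBS. Viability was read by the MTS/PMS colorimetric method. CC50 was derived by logarithmic interpolation.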

[3] = test system: Salmonella typhimurium; experiment: Mutagenicity in Salmonella typhimurium in presence of human liver S9 fraction by Ames test; format: toxicity, organism-based; conditions: salmonella enterica subsp. enterica serovar typhimurium
[4] = test system: Salmonella typhimurium; experiment: Mutagenicity in Salmonella typhimurium in absence of human liver S9 fraction by Ames test; format: toxicity, organism-based; conditions: salmonella enterica subsp. enterica serovar typhimurium
[5] = Solubility of the compound in DMSO solution at pH 7.4; format: physicochemical; conditions: read-out: solubility
Summary of the method: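 Solubility measured at pH 7.4, starting from a DMSO solution.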

[6] = test system: P-gp (MDR1); experiment: Apparent permeability across apical to basolateral side in MDR1 transfected pig LLC-PK1 cells in absence of P-gp inhibitor GF120918; format: ADME, cell-based, Sus scrofa; conditions: LLC-PK1
Summary of the method: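 Permeability measured in MDR1-transfected LLC-PK1 cells without the P-gp inhibitor GF120918.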

[7] = Protein binding in human plasma; format: ADME, cell-free; conditions: read-out: PPB (converted)
[8] = Protein binding in rat plasma; format: ADME, cell-free; conditions: read-out: PPB (converted)
[9] = Drug metabolism in human liver microsomes after 15 mins; format: ADME, microsome; conditions: for metabolised at 0.25 h: liver microsomes, read-out: Drug metabolism
Summary of the method: (§3)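 Percentage of compound metabolized after 15 min incubation with human or rat liver microsomes.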

[10] = Drug metabolism in rat liver microsomes after 15 mins; format: ADME, microsome; conditions: liver microsomes, read-out: Drug metabolism; summary of the method: as §3
[11] = molecular target: T1, Cytochrome P450 1A2 (Homo sapiens, UniProt P05177); experiment: Inhibition of CYP1A2 (unknown origin); format: ADME
T1 sequence (P05177 whole entry): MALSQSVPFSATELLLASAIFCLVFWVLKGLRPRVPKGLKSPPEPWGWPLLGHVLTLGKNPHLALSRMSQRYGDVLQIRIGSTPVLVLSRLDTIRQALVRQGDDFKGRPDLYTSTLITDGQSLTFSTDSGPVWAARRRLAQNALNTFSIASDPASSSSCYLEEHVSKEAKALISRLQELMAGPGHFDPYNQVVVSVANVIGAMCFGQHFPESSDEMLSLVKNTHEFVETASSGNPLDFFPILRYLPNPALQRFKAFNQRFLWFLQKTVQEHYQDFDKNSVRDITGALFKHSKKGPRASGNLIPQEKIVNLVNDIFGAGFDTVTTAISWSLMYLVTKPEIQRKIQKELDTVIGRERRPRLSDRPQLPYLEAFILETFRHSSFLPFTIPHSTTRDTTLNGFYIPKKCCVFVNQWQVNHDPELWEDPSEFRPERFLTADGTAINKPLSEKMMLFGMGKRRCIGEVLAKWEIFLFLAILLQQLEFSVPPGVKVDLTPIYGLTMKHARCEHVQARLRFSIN

[12] = molecular target: Cytochrome P450 2C19 (Homo sapiens, UniProt P33261); experiment: Inhibition of CYP2C19 (unknown origin); format: ADME
[13] = molecular target: Cytochrome P450 2C9 (Homo sapiens, UniProt P11712); experiment: Inhibition of CYP2C9 (unknown origin); format: ADME
[14] = molecular target: Cytochrome P450 2D6 (Homo sapiens, UniProt P10635); experiment: Inhibition of CYP2D6 (unknown origin); format: ADME
[15] = molecular target: Cytochrome P450 3A4 (Homo sapiens, UniProt P08684); experiment: Inhibition of CYP3A4 (unknown origin); format: ADME
[16] = molecular target: Voltage-gated inwardly rectifying potassium channel KCNH2 (Homo sapiens, UniProt Q12809); experiment: Inhibition of human ERG
[17] = test system: Vero; experiment: as §1; format: cell-based; conditions: chlorocebus sabaeus, vero, 96 h; summary of the method: as §2
[18] = Clearance in rat at 2.5 mg/kg, iv; format: ADME, organism-based; conditions: in vivo
Summary of the method: (§4)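 Rat PK. Intravenous dose was 2.5 mg/kg in PEG400/water 7/3. Oral dose was 10 mg/kg in PEG400.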

[19] = Volume of distribution at steady state in rat at 2.5 mg/kg, iv; format: ADME, organism-based; conditions: in vivo, read-out: Vdss; summary of the method: as §4
[20] = Half life in rat at 2.5 mg/kg, iv; format: ADME, organism-based; conditions: in vivo; summary of the method: as §4
[21] = Cmax in rat at 10 mg/kg, po; format: ADME, organism-based; design: dose 10 mg/kg, route oral; conditions: in vivo; summary of the method: as §4
[22] = AUClast in rat at 10 mg/kg, po; format: ADME, organism-based; design: dose 10 mg/kg, route oral, time 0 - last; conditions: in vivo; summary of the method: as §4
[23] = Oral bioavailability in rat at 10 mg/kg; format: ADME, organism-based; conditions: in vivo; summary of the method: as §4

Chain of Cytochrome P450 2C9 (P11712 whole entry): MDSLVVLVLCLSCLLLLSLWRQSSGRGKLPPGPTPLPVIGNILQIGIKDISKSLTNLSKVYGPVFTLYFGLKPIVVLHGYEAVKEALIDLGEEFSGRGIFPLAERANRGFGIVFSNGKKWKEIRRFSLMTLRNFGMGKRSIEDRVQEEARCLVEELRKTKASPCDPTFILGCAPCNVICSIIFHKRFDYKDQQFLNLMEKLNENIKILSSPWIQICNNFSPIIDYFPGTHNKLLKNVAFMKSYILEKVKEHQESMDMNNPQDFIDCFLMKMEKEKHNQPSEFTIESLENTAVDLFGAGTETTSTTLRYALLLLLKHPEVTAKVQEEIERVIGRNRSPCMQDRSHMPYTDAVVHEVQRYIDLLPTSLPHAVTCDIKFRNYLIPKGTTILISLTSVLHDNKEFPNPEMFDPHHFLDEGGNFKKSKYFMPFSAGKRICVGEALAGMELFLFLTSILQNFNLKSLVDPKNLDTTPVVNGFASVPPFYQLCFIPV
Chain of Cytochrome P450 2D6 (P10635 whole entry): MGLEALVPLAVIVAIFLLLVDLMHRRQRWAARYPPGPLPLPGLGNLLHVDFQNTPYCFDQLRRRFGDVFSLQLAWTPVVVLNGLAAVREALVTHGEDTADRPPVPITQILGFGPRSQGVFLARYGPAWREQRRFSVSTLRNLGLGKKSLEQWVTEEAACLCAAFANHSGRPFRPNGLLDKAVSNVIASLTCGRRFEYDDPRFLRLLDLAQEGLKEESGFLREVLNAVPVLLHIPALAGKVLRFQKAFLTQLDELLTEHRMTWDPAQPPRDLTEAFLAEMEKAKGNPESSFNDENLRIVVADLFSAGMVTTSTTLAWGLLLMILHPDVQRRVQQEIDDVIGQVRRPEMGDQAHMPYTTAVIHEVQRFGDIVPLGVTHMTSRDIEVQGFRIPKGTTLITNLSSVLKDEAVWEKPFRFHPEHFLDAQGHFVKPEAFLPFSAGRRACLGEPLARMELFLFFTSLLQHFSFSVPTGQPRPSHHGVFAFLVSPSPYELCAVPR
Chain of Cytochrome P450 2C19 (P33261 whole entry): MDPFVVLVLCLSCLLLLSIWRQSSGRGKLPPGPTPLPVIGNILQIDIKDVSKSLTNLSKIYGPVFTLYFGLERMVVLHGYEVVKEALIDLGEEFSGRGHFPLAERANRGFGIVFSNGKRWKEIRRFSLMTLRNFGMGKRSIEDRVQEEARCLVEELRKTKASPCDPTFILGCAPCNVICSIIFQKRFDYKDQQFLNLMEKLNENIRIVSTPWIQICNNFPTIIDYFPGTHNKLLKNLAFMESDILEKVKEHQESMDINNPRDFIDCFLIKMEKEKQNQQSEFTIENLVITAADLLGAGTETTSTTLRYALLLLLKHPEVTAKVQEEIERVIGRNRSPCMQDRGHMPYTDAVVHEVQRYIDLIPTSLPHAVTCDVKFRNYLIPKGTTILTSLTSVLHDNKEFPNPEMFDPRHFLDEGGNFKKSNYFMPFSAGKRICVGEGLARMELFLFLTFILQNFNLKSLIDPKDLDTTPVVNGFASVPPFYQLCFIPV
Chain of Cytochrome P450 3A4 (P08684 whole entry): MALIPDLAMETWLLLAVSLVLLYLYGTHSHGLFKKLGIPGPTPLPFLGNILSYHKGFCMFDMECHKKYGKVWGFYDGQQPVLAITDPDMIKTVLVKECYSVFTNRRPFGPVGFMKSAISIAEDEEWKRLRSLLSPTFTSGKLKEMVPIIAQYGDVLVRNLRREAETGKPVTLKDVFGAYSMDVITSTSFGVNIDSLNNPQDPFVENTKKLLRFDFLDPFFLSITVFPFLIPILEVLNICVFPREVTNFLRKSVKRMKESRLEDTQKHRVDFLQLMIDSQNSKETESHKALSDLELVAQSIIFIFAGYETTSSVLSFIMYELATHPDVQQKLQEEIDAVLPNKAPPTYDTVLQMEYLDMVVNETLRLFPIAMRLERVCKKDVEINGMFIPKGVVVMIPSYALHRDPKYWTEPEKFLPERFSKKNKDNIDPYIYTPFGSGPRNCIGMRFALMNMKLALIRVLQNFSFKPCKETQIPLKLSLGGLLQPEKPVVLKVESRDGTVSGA
Chain of Voltage-gated inwardly rectifying potassium channel KCNH2 (Q12809 whole entry): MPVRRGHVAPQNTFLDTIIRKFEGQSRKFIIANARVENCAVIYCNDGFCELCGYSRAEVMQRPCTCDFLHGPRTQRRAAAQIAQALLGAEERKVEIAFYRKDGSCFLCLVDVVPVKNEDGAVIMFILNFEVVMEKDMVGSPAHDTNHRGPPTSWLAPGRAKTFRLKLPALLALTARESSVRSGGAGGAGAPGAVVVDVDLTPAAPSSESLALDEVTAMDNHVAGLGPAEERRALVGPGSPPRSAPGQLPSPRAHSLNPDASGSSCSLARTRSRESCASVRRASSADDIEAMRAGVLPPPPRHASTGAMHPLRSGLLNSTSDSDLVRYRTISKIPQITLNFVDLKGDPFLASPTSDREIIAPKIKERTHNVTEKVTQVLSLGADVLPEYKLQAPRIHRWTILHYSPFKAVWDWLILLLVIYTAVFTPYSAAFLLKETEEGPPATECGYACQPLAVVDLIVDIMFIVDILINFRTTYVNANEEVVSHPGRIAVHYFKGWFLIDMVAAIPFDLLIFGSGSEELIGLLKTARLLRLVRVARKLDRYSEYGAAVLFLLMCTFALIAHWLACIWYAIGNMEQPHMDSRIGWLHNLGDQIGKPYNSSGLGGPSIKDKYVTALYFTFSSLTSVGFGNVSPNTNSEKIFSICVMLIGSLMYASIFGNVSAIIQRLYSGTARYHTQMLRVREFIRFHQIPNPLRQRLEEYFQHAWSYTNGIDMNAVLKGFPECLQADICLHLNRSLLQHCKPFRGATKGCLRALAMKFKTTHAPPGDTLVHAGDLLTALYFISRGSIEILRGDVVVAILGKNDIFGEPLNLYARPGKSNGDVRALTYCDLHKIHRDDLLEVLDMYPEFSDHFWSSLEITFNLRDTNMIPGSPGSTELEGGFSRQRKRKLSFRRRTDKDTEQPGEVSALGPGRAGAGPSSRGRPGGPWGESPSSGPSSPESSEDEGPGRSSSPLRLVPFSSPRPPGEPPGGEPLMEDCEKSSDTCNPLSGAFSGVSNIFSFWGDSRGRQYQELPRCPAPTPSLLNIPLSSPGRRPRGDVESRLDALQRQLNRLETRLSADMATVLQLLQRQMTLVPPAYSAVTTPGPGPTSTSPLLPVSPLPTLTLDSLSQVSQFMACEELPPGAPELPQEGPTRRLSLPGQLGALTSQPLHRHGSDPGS

Question: With COc1cccc(NC(C(=O)c2c[nH]c3ccccc23)c2ccccc2)c1 (stereo not given) as the compound, how does the pEC50 ([1]; Dengue virus, Rega, Vero, 96 h) read?
Answer: 7.14

Question: What about the CC50 at 96 h [2] of the same compound?
Answer: 18 µM

Question: And the Activity [3]?
Answer: Non-Toxic

Question: What about the Activity [4] of the same compound?
Answer: Non-Toxic

Question: What does the source list for O=C(c1c[nH]c2ccccc12)C(NC1CCCC1)c1ccccc1 (stereo not given)?
Answer: pEC50 ([1]; Dengue virus, Rega, Vero, 96 h): 4.82; CC50 at 96 h [2]: 86 µM

Question: With COc1cncc(NC(C(=O)c2c[nH]c3ccccc23)c2ccccc2)n1 (stereo not given) as the compound, how does the pEC50 ([1]; Dengue virus, Rega, Vero, 96 h) read?
Answer: 6.32

Question: And the CC50 at 96 h [2]?
Answer: 68 µM

Question: What does the source list for COc1cccc(NC(C(=O)c2c[nH]c3ccccc23)c2ccc(S(C)(=O)=O)cc2)c1 (stereo not given)?
Answer: pEC50 ([1]; Dengue virus, Rega, Vero, 96 h): 5.80; CC50 at 96 h [2]: > 115 µM

Question: What does the source list for COc1cc(NC(C(=O)c2c[nH]c3cccc(CCCO)c23)c2ccccc2)cc(OC)c1 (stereo not given)?
Answer: pEC50 ([1]; Dengue virus, Rega, Vero, 96 h): 5.85; CC50 at 96 h [2]: 55 µM

Question: With COc1cccc(NC(C(=O)c2c[nH]c3ccccc23)c2nc3ccccc3o2)c1 (stereo not given) as the compound, how does the pEC50 ([1]; Dengue virus, Rega, Vero, 96 h) read?
Answer: 7.96

Question: And the CC50 at 96 h [2]?
Answer: 13 µM

Question: What about the solubility [5] of the same compound?
Answer: 1 µM (≈ 0.397 µg/mL)

Question: And the Papp A→B [6]?
Answer: 5.6 ×10⁻⁶ cm/s

Question: And the fraction unbound [7]?
Answer: < 0.002

Question: And the fraction unbound [8]?
Answer: < 0.004

Question: What about the metabolised at 0.25 h [9] of the same compound?
Answer: 19%

Question: What about the metabolised at 0.25 h [10] of the same compound?
Answer: 99%

Question: And the pIC50 [11]?
Answer: 5.38

Question: What about the pIC50 [12] of the same compound?
Answer: 5.49

Question: What about the pIC50 [13] of the same compound?
Answer: 5.21

Question: What about the pIC50 [14] of the same compound?
Answer: < 5.00

Question: And the pIC50 [15]?
Answer: < 5.00

Question: Which results are given for COc1cccc(NC(C(=O)c2c[nH]c3ccccc23)c2ccccc2C)c1 (stereo not given)?
Answer: pEC50 ([1]; Dengue virus, Rega, Vero, 96 h): 7.02; CC50 at 96 h [2]: 14 µM

Question: With COc1cccc(NC(C(=O)c2c[nH]c3ccccc23)c2ccco2)c1 (stereo not given) as the compound, how does the pEC50 ([1]; Dengue virus, Rega, Vero, 96 h) read?
Answer: 6.53

Question: And the CC50 at 96 h [2]?
Answer: 16 µM

Question: With N#Cc1cccc(NC(C(=O)c2c[nH]c3ccccc23)c2ccccc2)c1 (stereo not given) as the compound, how does the pEC50 ([1]; Dengue virus, Rega, Vero, 96 h) read?
Answer: 5.68

Question: What about the CC50 at 96 h [2] of the same compound?
Answer: 14 µM

Question: What does the source list for COc1cccc(NC(C(=O)c2c[nH]c3ccccc23)c2ccc(C)nc2)c1 (stereo not given)?
Answer: pEC50 ([1]; Dengue virus, Rega, Vero, 96 h): 7.14; CC50 at 96 h [2]: 73 µM

Question: With COc1cccc(NC(C(=O)c2c[nH]c3cccc(F)c23)c2ccccc2)c1 (stereo not given) as the compound, how does the pEC50 ([1]; Dengue virus, Rega, Vero, 96 h) read?
Answer: 6.91

Question: And the CC50 at 96 h [2]?
Answer: 21 µM

Question: What does the source list for COc1cncc(NC(C(=O)c2c[nH]c3ccccc23)c2ccccc2)c1 (stereo not given)?
Answer: pEC50 ([1]; Dengue virus, Rega, Vero, 96 h): 7.44; CC50 at 96 h [2]: 20 µM; solubility [5]: 42 µM (≈ 15 µg/mL); Papp A→B [6]: 4.7 ×10⁻⁶ cm/s; fraction unbound [7]: 0.005; fraction unbound [8]: 0.008; metabolised at 0.25 h [9]: 23%; metabolised at 0.25 h [10]: 86%; pIC50 [16]: 5.46; pIC50 [11]: 5.55; pIC50 [12]: 5.60; pIC50 [13]: 5.48; pIC50 [14]: 5.08; pIC50 [15]: 7.30; Activity [3]: Non-Toxic; Activity [4]: Non-Toxic

Question: With COc1cccc(NC(C(=O)c2c[nH]c3cc(OC)ccc23)c2ccccc2)c1 (stereo not given) as the compound, how does the pEC50 ([1]; Dengue virus, Rega, Vero, 96 h) read?
Answer: 7.37

Question: What about the CC50 at 96 h [2] of the same compound?
Answer: 13 µM

Question: Which results are given for COc1cc(NC(C(=O)c2c[nH]c3ccccc23)c2ccccc2)cc(OCCO)c1 (single isomer, unassigned; (+))?
Answer: pEC50 ([1]; vero): 7.92; CC50 [17]: 105 µM; solubility [5]: 48 µM (≈ 20 µg/mL); Papp A→B [6]: 1.8 ×10⁻⁶ cm/s; fraction unbound [7]: 0.01; fraction unbound [8]: 0.008; Drug metabolism ([9]; microsomes, 0.25 h): 2%; metabolised at 0.25 h [10]: 21%; pIC50 [16]: < 4.30; pIC50 [11]: < 5.00; pIC50 [12]: 5.36; pIC50 [13]: 5.51; pIC50 [14]: < 5.00; pIC50 [15]: < 5.00; clearance [18]: 35 mL/min/kg; Vd [19]: 5.8 L/kg; half-life [20]: 2.4 h; Cmax [21]: 706 nM; AUC(0-t) [22]: 7.32 µM·h; bioavailability [23]: 64%

Question: With COc1cc(F)cc(NC(C(=O)c2c[nH]c3ccccc23)c2ccccc2)c1 (stereo not given) as the compound, how does the pEC50 ([1]; Dengue virus, Rega, Vero, 96 h) read?
Answer: 7.70

Question: What about the CC50 at 96 h [2] of the same compound?
Answer: 22 µM
